Data set [1] has as its system Canis familiaris. Nature of the data set: Unbound AUC (0 to 24 hrs) in dog plasma at 5 mg/kg, po administered as single dose using hydroxypropyl cellulose/docusate sodium formulation. The class given is ADME, organism-based, Canis lupus familiaris. As to conditions: in vivo. In short, it runs like this: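 Dogs given a single oral 5 mg/kg dose as a nanosuspension (hydroxypropyl cellulose SL, 0.05% docusate sodium in purified water), 1/sex. Unbound plasma Cmax and AUC determined, with clinical signs monitored at approximate hours postdose.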

Data set [2] deals with T1, Muscarinic acetylcholine receptor M1 (Homo sapiens, UniProt P11229).
T1 sequence (P11229 whole entry): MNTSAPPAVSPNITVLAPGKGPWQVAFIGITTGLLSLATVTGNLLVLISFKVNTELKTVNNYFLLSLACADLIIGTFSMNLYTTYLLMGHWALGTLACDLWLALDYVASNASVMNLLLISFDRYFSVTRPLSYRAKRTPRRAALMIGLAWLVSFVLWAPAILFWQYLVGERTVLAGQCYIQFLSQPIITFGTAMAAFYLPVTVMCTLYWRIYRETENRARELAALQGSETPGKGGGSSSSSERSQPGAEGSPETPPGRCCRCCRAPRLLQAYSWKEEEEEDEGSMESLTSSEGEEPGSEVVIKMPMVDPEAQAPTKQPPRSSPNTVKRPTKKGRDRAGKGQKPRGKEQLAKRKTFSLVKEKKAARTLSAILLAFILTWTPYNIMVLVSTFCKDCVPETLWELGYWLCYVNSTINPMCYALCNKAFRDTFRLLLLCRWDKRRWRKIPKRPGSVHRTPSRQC
Nature of the data set: Activity at human muscarinic acetylcholine receptor M1 expressed in CHO cells assessed as increase in calcium mobilization incubated for 10 mins by Fluo-8-AM dye based FLIPR assay. The class given is cell-based. In general terms: Calcium flux is commonly read through the fluorescence of an indicator in the cells.

Data set [3] in a line: Ratio of AUC in dog brain to plasma at 0.5 mg/kg, po or 0.1 mg/kg, iv administered as single bolus dose. It counts as ADME, organism-based, Canis lupus familiaris. As to conditions: read-out: Ratio AUC. In a few lines:
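Brain/plasma ratio computed from AUC of total drug in brain and total drug in plasma.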

For data set [4], the system named is Canis familiaris. Put plainly: Toxicity in dog assessed as unbound Cmax in plasma required to show convulsions at 15 mg/kg, po administered as single dose using spray dried dispersion formulation. The class given is organism-based, Canis lupus familiaris. Conditions: in vivo.
The subject of the next data set is Plasma. Nature of the data set: Unbound plasma concentration in amphetamine-induced hyperlocomotion C57BL/6 mouse at 0.3 mg/kg, sc measured after 1 hr by LC-MS/MS analysis. Conditions: in vivo. It counts as ADME, organism-based. In a few lines: (§1)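 Satellite group of C57BL/6 mice from the amphetamine-stimulated locomotor study, N = 2/dose at 0.32, 1 and 3.2 mg/kg. Dosed sc as a solution in 10/90 Cremophor/water. Unbound plasma and brain concentrations measured at T = 1 h.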

Data set [5] concerns the target T1, Muscarinic acetylcholine receptor M1. Nature of the data set: Activity at human muscarinic acetylcholine receptor M1 expressed in CHO cells by beta-arrestin recruitment assay. The class given is cell-based. (In general: Recruitment of arrestin is a read-out of receptor activation apart from second messengers.)
Data set [6] has as its system Brain. Nature of the data set: Unbound brain concentration in amphetamine-induced hyperlocomotion C57BL/6 mouse at 3.2 mg/kg, sc measured after 1 hr by LC-MS/MS analysis. Conditions: in vivo. It counts as ADME, organism-based. In a few lines: as §1
The subject of data set [7] is Rattus norvegicus. Put plainly: Unbound Cmax in rat plasma at 45 mg/kg, po administered as single dose. As to conditions: in vivo. The class given is ADME, organism-based.
Data set [8] can be described thus: Ratio of unbound Cmax in rat brain assessed as convulsions at 45 mg/kg, po administered as single dose to unbound brain concentration for agonist activity at muscarinic acetylcholine receptor M1 in C57BL/6 mouse assessed as required to show 2 fold increase in IP1 accumulation in striatum at 1 to 10 mg/kg, sc. The class given is organism-based.
The subject of data set [9] is Brain. Nature of the data set: Unbound brain concentration in scopolamine-induced memory impairment Wistar rat model at 3.2 mg/kg, sc measured after 1.25 hrs by LC-MS/MS analysis. The class given is ADME, organism-based. Conditions: in vivo.
Data set [10] deals with Rattus norvegicus. Nature of the data set: Toxicity in rat assessed as unbound plasma concentration required for convulsions at 45 mg/kg, po administered as single dose after 1 to 6 hrs. It counts as organism-based. Conditions: in vivo.
Data set [11] relates to Brain. Nature of the data set: Unbound brain concentration in scopolamine-induced memory impairment Wistar rat model at 1 mg/kg, sc measured after 1.25 hrs by LC-MS/MS analysis. As to conditions: in vivo. The class given is ADME, organism-based.
For a further data set, the system named is Mus musculus. Put plainly: Reversal of amphetamine-induced hyperlocomotion in C57BL/6 mouse assessed as decrease in total distance traveled at 0.3 to 3.2 mg/kg, sc pretreated for 30 mins followed by amphetamine dosing measured for 90 mins. The class given is functional, organism-based. In a few lines: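 C57BL/6 mice, D-amphetamine-stimulated locomotor activity. Compound at 0.32, 1 and 3.2 mg/kg sc as a solution in 10/90 Cremophor/water. Plasma and brain exposures from a satellite group (N = 2/dose) at 1 h.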

Data set [12] deals with T1, Muscarinic acetylcholine receptor M1. Put plainly: Positive allosteric modulation of human muscarinic acetylcholine receptor M1 expressed in CHO cells assessed as increase in acetylcholine-induced calcium mobilization by measuring functional co-operativity with acetylcholine preincubated for 10 mins followed by acetylcholine addition by Fluo-8-AM dye based FLIPR assay. The class given is ADME, cell-based. In a few lines: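 In FLIPR calcium-mobilization data, ACh concentration–response curves with and without test compound were fitted with the Black/Leff operational model. α gives the change in receptor affinity for ACh, and β gives the change in efficacy, the functional cooperativity.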

The test system of data set [13] is Canis familiaris. Nature of the data set: Toxicity in dog assessed as convulsion at 15 mg/kg, po administered as single dose using spray dried dispersion formulation after 1.2 hrs. The class given is organism-based, Canis lupus familiaris. Conditions: in vivo. In short, it runs like this: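 Dog single oral dose escalation: 1/sex at 5 mg/kg for each formulation; 1 female at 15 mg/kg. Spray-dried dispersion: 23% drug loading with 0.5% methylcellulose and 100 mM citrate buffer. Clinical signs timed in approximate hours postdose; unbound plasma Cmax.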

Data set [14] deals with Rattus norvegicus. Put plainly: Toxicity in rat assessed as unbound Cmax in plasma required to show convulsions at 45 mg/kg, po administered as single dose. As to conditions: in vivo. The class given is organism-based.
For data set [15], the target named is T2, Muscarinic acetylcholine receptor M5 (Homo sapiens, UniProt P08912).
T2 sequence (P08912 whole entry): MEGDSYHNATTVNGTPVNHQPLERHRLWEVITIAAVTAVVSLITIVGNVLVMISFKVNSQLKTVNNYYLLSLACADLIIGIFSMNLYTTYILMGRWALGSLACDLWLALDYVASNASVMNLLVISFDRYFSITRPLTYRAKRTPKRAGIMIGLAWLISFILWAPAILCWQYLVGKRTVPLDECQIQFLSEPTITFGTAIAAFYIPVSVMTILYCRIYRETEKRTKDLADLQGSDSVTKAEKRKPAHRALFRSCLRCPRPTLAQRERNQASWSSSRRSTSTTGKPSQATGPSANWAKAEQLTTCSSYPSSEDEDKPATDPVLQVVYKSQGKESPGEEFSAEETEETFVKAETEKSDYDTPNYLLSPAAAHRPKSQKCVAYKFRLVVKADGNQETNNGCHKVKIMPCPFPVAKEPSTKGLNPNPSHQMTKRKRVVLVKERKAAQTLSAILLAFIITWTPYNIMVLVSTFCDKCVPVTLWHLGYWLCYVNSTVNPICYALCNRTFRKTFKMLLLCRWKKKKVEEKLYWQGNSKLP
Nature of the data set: Agonist activity at human muscarinic acetylcholine receptor M5 expressed in CHO cells assessed as increase in calcium mobilization incubated for 10 mins by Fluo-8-AM dye based FLIPR assay. The class given is cell-based. In short, it runs like this:
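Recombinant functional human M2–M5 assays, each run in agonist and PAM modes at concentrations up to 10 μM.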

Data set [16] in a line: Unbound plasma concentration in rat at 2 mg/kg, po or 0.5 mg/kg, iv administered as single bolus dose. The class given is ADME, organism-based. In a few lines:
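Rat PK: IV bolus given as a solution, 0.5 mg/kg in 20% HPBCD; oral dose given as a suspension, 2 mg/kg in 0.5% methylcellulose. Fraction unbound in plasma determined.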

Active and inactive are the calls of the source. The rule behind the calls is not given here. Where only a bound is given, the exact number is not on record here.

For `Cc1cc2c(cc1Cc1ccc(-c3cocn3)cc1)C(=O)N([C@H]1CCOC[C@@H]1O)C2`, in the data set with Canis familiaris [1], the fAUC stood at 3.37 µM·h. Also, the Kb in [2] amounted to 3 µM; in data set [5], 8 µM. In [3], the Kp was 0.7. Also, the values for the fCmax with Canis familiaris [4], in the data set on Rattus norvegicus [7] and in the data set on Rattus norvegicus [14] were 1070 nM, 2.31 to 3.83 µM and 2310 nM, respectively. The “Cp(f)” value came to 7.3 nM in the data set with Plasma and 2310 nM in the data set with Rattus norvegicus [10]. Further, the “Drug uptake(free)” value in the data set with Brain [6] is listed as 32 nM; in the data set with Brain [9], 40 nM; in the data set with Brain [11] it was 13 nM. The selectivity ratio in data set [8] was determined as 20. For the same molecule, the outcome in the data set with Mus musculus was Active. Moreover, the “log(activity)” value in data set [12] is listed as 2.3. Further, the Activity entry in the data set with Canis familiaris [13] is listed as “Toxic”. Moreover, in data set [15], the concentration giving a half-maximal response (EC50) (in general, the concentration giving half of the maximal effect) is greater than 10 µM. Also, the fraction unbound – broadly, the share of the substance not bound to proteins or other matrix – in data set [16] is 0.035.
